Experimental findings from ChEMBL document CHEMBL4312029, “Structure-activity relationship studies and in vitro and in vivo anticancer activity of novel 3-aroyl-1,4-diarylpyrroles against solid tumors and hematological malignancies” (Eur J Med Chem, 2020) are described below.

One data set concerns SW480. Put plainly: Cytotoxicity against human SW480 cells assessed as reduction in cell viability incubated for 48 hrs by MTT assay. The note with it: for IC50: SW480, 48 h. In kind it is functional, cell-based. (Tetrazolium assays rely on reduction of a dye to a coloured formazan, in cell work by metabolically active cells.)
The nature of data set [1]: Cytotoxicity against IM resistant human LAMA84-r cells assessed as reduction in cell viability incubated for 48 hrs by MTT assay. Type of data set: functional, cell-based.
The subject of data set [2] is KBM5. Kind of data set: Cytotoxicity against human KBM5 cells expressing IM-resistant Bcr/Abl T315I mutant assessed as reduction in cell viability incubated for 48 hrs by MTT assay. In kind it is functional, cell-based. The note with it: KBM5, 48 h.
The next data set concerns SW-620. Kind of data set: Cytotoxicity against human SW620 cells assessed as reduction in cell viability incubated for 48 hrs by MTT assay. Type of data set: functional, cell-based. The note with it: for IC50: SW-620, 48 h.
Another data set concerns PBMC. Put plainly: Cytotoxicity against human PBMC assessed as cell viability by MTT assay. Type of data set: cell-based.
In another data set the target is Tubulin (Homo sapiens) (UniProt P68371+Q9H4B7+P0DPH7+P68366+Q13509+Q71U36+P04350+Q3ZCM7+P07437+P68363+Q9BQE3+Q6PEY2+Q13885+Q9BVA1+Q9BUF5). Put plainly: Inhibition of [3H]colchicine binding to tubulin (unknown origin) at 5 uM incubated for 10 mins by DEAE-cellulose filter method relative to control. Type of data set: protein-complex assay.
A further data set relates to U-87 MG. Kind of data set: Cytotoxicity against human U87MG cells assessed as reduction in cell viability incubated for 48 hrs by MTS assay. In kind it is functional, cell-based, U-87MG ATCC. As to conditions: for inhibition: U-87MG ATCC. The procedure, abridged:
(§1)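 Increasing concentrations applied to glioblastoma and neuroblastoma lines to give dose-response viability curves; cytotoxic IC50 from triplicate experiments. Incubation 48 h, except U343MG at 72 h.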

A further data set has as its target Tubulin. Kind of data set: Inhibition of tubulin polymerization (unknown origin) incubated for 15 mins followed by GTP addition and measured for 20 mins by spectrophotometry. Type of data set: protein-complex assay, Homo sapiens. The procedure, abridged: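 Tubulin assembly assay with tubulin at 10 µM. IC50 for inhibition of polymerization; run in duplicate or triplicate.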

Data set [3] deals with KBM5. Kind of data set: Cytotoxicity against human KBM5 cells expressing IM- sensitive wild type Bcr/Abl assessed as reduction in cell viability incubated for 48 hrs by MTT assay. In kind it is functional, cell-based. The note with it: KBM5, 48 h.
Data set [4] can be described thus: Cytotoxicity against human SK-N-BE(2)C cells assessed as reduction in cell viability incubated for 48 hrs by MTT assay. In kind it is functional, cell-based. The procedure, abridged:
as §1

Data set [5] is described as follows: Cytotoxicity against human LAMA84-s cells expressing IM-sensitive wild type Bcr/Abl assessed as reduction in cell viability incubated for 48 hrs by MTT assay. In kind it is functional, cell-based.
Another data set has as its system HT-29. Kind of data set: Cytotoxicity against human HT-29 cells assessed as reduction in cell viability incubated for 48 hrs by MTT assay. Type of data set: functional, cell-based. The note with it: for IC50: HT-29, 48 h.
The nature of data set [6]: (§2) Cytotoxicity against human U343MG cells assessed as reduction in cell viability incubated for 72 hrs by MTS assay. Type of data set: functional, cell-based. The note with it: U-343MG. The method, boiled down: as §1
Another data set is filed under the species Homo sapiens. The data set is described as §2. In kind it is functional, cell-based. The method, boiled down:
as §1

Another data set relates to T98G. Put plainly: Cytotoxicity against human T98G cells assessed as reduction in cell viability incubated for 48 hrs by MTS assay. In kind it is functional, cell-based. The method, boiled down: as §1
The nature of data set [7]: Cytotoxicity against human SK-N-BE cells assessed as reduction in cell viability incubated for 48 hrs by MTT assay. Type of data set: functional, cell-based. The procedure, abridged: as §1
The subject of a further data set is HCT-116. Put plainly: Cytotoxicity against human HCT116 cells assessed as reduction in cell viability incubated for 48 hrs by MTT assay. Type of data set: functional, cell-based. As to conditions: for IC50: HCT-116, 48 h.
For a further data set, the system named is T-24. Put plainly: Cytotoxicity against human T24 cells assessed as reduction in cell viability incubated for 48 hrs by MTT assay. In kind it is functional, cell-based. The note with it: T-24, 48 h.
The next data set deals with MCF7. Kind of data set: Cytotoxicity against human MCF7 cells assessed as reduction in cell growth incubated for 96 hrs by MTT assay. Type of data set: functional, cell-based. As to conditions: MCF7, 96 h. The procedure, abridged: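 Growth inhibition of human breast carcinoma cells, reported as IC50; run in duplicate or triplicate.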
In another data set the test system is KU812 cell line. Put plainly: Cytotoxicity against human KU812 cells expressing IM- sensitive wild type Bcr/Abl assessed as reduction in cell viability incubated for 48 hrs by MTT assay. Type of data set: functional, cell-based. The note with it: KU812, 48 h.

A value given as a limit tells only on which side of the number the result lay.

As for `COc1cc(C(=O)c2cn(-c3cccc(N)c3)cc2-c2ccccc2F)cc(OC)c1OC`, the inhibition (commonly the relative decrease from the control value, in per cent) with SW480 was “Dose-dependent effect”; in the data set on SW-620 it was “Dose-dependent effect”; on Tubulin (Homo sapiens) it was 90%; with U-87 MG it was “Dose-dependent effect”; in the data set on HT-29, “Dose-dependent effect”; in the data set filed under Homo sapiens, “Dose-dependent effect”. Besides, the inhibition entry with T98G and with HCT-116 was “Dose-dependent effect” each time. The IC50 (commonly the concentration at which inhibition is half-maximal) with SW480 was 162 nM; in data set [1], 14 nM; in the data set on KBM5 [2], 22 nM; with SW-620 it was 123 nM; with U-87 MG, 61 to 61.4 nM; at Tubulin, 500 nM. Moreover, the IC50 in the data set with KBM5 [3] was 18 nM; in [4], 106 nM; in [5], 15 nM; in the data set on HT-29 it was 56 nM; in [6] it was 68.9 to 69 nM; in the data set on T98G, 54 to 54.4 nM. The IC50 turned out to be 244 nM in [7]; 42 nM with HCT-116; 34 nM with T-24; 17 nM in the data set on MCF7; 14 nM in the data set with KU812 cell line. Moreover, in the data set with PBMC, the Activity result is reported as “Non-Toxic”. Also, the Emax was determined as 22% in the data set with U-87 MG, 31% in data set [6] and 38.4% in the data set on T98G.

Consider `COc1cc(C(=O)c2cn(-c3cccc(N)c3)cc2-c2ccccc2[N+](=O)[O-])cc(OC)c1OC`, for which the inhibition result was “Dose-dependent effect” in the data set with SW480; “Dose-dependent effect” with SW-620; 82% at Tubulin (Homo sapiens); “Dose-dependent effect” with U-87 MG; “Dose-dependent effect” in the data set on HT-29; “Dose-dependent effect” in the data set filed under Homo sapiens. For the same compound, the inhibition result in the data set with T98G and in the data set with HCT-116 was “Dose-dependent effect” each time. Moreover, the half-inhibitory concentration (IC50) in the data set with SW480 was 164 nM; in data set [1] it was 20 nM; in the data set on KBM5 [2], 21 nM; in the data set with SW-620, 38 nM; in the data set on U-87 MG, 29.9 to 30 nM; at Tubulin, 710 nM. Also, the concentration for half-maximal inhibition (IC50) is 15 nM in the data set with KBM5 [3]; 132 nM in data set [4]; 18 nM in data set [5]; 51 nM in the data set on HT-29; 30 to 30.2 nM in data set [6]; 34.6 to 35 nM in the data set with T98G. For the same compound, the IC50 in data set [7] stood at 311 nM; in the data set on HCT-116, 44 nM; in the data set on T-24, 12 nM; in the data set with MCF7, 14 nM; in the data set on KU812 cell line, 16 nM. Besides, the Activity result in the data set on PBMC is “Non-Toxic”. Further, the Emax was found to be 32.4% with U-87 MG, 35.3% in data set [6] and 26.7% in the data set on T98G.

For the compound `COc1cc(C(=O)c2cn(-c3ccc(F)cc3)cc2-c2ccc(N)cc2)cc(OC)c1OC`, the inhibition result in the data set on SW480 was “Dose-dependent effect”; in the data set on SW-620, “Dose-dependent effect”; on Tubulin (Homo sapiens), 90%; in the data set with U-87 MG, “Dose-dependent effect”; with HT-29, “Dose-dependent effect”; in the data set listed under Homo sapiens it was “Dose-dependent effect”. For the same compound, the inhibition result in the data set with T98G and with HCT-116 was “Dose-dependent effect” each time. In addition, the IC50 in the data set with SW480 is 167 nM; in data set [1], 22 nM; in the data set with KBM5 [2], 26 nM; in the data set with SW-620, 47 nM; in the data set on U-87 MG it was 45.8 to 46 nM; on Tubulin, 500 nM. For the same compound, the IC50 was 25 nM with KBM5 [3]; 178 nM in data set [4]; 20 nM in [5]; 35 nM with HT-29; 20 to 20.1 nM in data set [6]; 21.8 to 22 nM in the data set on T98G. For the same compound, the half-maximal inhibitory concentration (IC50) in data set [7] was 288 nM; with HCT-116 it was 36 nM; in the data set on T-24, 48 nM; in the data set on MCF7, 12 nM; with KU812 cell line, 18 nM. Also, the Activity entry in the data set with PBMC was “Non-Toxic”. Moreover, the Emax with U-87 MG came to 32%; in data set [6], 37.1%; in the data set with T98G it was 31%.

Turning to `COc1cc(C(=O)c2cn(-c3cccc(C)c3)cc2-c2cccc([N+](=O)[O-])c2)cc(OC)c1OC`, the inhibition on Tubulin (Homo sapiens) came out at 4.2%. Also, the IC50 against Tubulin is over 20000 nM; in the data set on MCF7, 880 nM.

`COc1cc(C(=O)c2cn(-c3ccc(C)cc3)cc2-c2ccc([N+](=O)[O-])cc2)cc(OC)c1OC` returned an inhibition at Tubulin (Homo sapiens) of 34%. Besides, the IC50 against Tubulin was determined as 650 nM; with MCF7 it was 200 nM.

`COc1cc(C(=O)c2cn(-c3ccccc3)cc2-c2cc(F)ccc2F)cc(OC)c1OC` came in with an inhibition on Tubulin (Homo sapiens) of 24%. Also, the IC50 was 1300 nM on Tubulin and 230 nM in the data set on MCF7.

With `COc1ccccc1-n1cc(C(=O)c2cc(OC)c(OC)c(OC)c2)c(-c2ccccc2)c1`, the inhibition at Tubulin (Homo sapiens) came to 22%. Besides, the IC50 is 1300 nM at Tubulin and 150 nM in the data set on MCF7.

Consider `COc1cc(C(=O)c2cn(-c3cccc(C)c3)cc2-c2ccc([N+](=O)[O-])cc2)cc(OC)c1OC`, for which, on Tubulin (Homo sapiens), the inhibition came to 10%. Also, the IC50 against Tubulin is over 20000 nM; in the data set on MCF7 it was 780 nM.

`COc1cc(C(=O)c2cn(-c3ccc(N)cc3)cc2-c2ccccc2F)cc(OC)c1OC`: the inhibition at Tubulin (Homo sapiens) turned out to be 79%. In addition, the IC50 was determined as 590 nM against Tubulin and 28 nM with MCF7.

The compound `COc1cc(C(=O)c2cn(-c3cccc(C)c3)cc2-c2ccccc2[N+](=O)[O-])cc(OC)c1OC` had an inhibition on Tubulin (Homo sapiens) of 41%. Besides, the IC50 is 1200 nM against Tubulin and 220 nM with MCF7.

Take `COc1cc(C(=O)c2cn(-c3ccccc3)cc2-c2ccccc2Cl)cc(OC)c1OC`: the inhibition on Tubulin (Homo sapiens) stood at 50%. Moreover, the IC50 against Tubulin turned out to be 630 nM; in the data set on MCF7 it was 76 nM.

In turn, `COc1cc(C(=O)c2cn(-c3cccc(N)c3)cc2-c2ccc([N+](=O)[O-])cc2)cc(OC)c1OC` came in with an inhibition on Tubulin (Homo sapiens) of 41%. Further, the IC50 against Tubulin came out at 780 nM; in the data set with MCF7, 110 nM.

At Tubulin (Homo sapiens), `COc1cc(C(=O)c2cn(-c3ccc(Cl)cc3)cc2-c2ccccc2)cc(OC)c1OC` showed an inhibition of 42%. Further, the IC50 on Tubulin was determined as 1700 nM; in the data set on MCF7, 140 nM.

As for `COc1cc(C(=O)c2cn(-c3ccc(N)cc3)cc2-c2ccc([N+](=O)[O-])cc2)cc(OC)c1OC`, the inhibition on Tubulin (Homo sapiens) was 23%. Further, the IC50 against Tubulin was determined as 1800 nM; in the data set with MCF7, 260 nM.

Take `COc1cc(C(=O)c2cn(-c3ccc(F)cc3)cc2-c2ccc([N+](=O)[O-])cc2)cc(OC)c1OC`: the inhibition on Tubulin (Homo sapiens) turned out to be 0%. The figures for the IC50 against Tubulin and in the data set with MCF7 were over 20000 nM and 240 nM, respectively.

At Tubulin (Homo sapiens), `COc1cc(C(=O)c2cn(-c3cccc(N)c3)cc2-c2ccccc2Cl)cc(OC)c1OC` showed an inhibition of 79%. Besides, the IC50 against Tubulin is 630 nM; with MCF7, 40 nM.

In turn, `COc1cc(C(=O)c2cn(-c3ccc(C)cc3)cc2-c2cccc([N+](=O)[O-])c2)cc(OC)c1OC` displayed an inhibition on Tubulin (Homo sapiens) of 36%. The results for the IC50 on Tubulin and in the data set with MCF7 were 710 nM and 210 nM, respectively.
